# Data from ChEMBL document CHEMBL1275602, “Daptomycin is effective for treatment of experimental endocarditis due to methicillin-resistant and glycopeptide-intermediate Staphylococcus epidermidis” (Antimicrob Agents Chemother, 2010).
# The source made the active and inactive calls.
# Columns and labels:
# [1] = Cmax in rabbit at 10 mg/kg, iv; settings: in vivo
# [2] = Cmax in rabbit at 10 mg/kg/day, iv; format: ADME, organism-based, Oryctolagus cuniculus; parameters: dose 10 mg/kg/day, route intravenous; settings: in vivo
# Method in brief: (§1)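 Rabbits given drug i.v. over 15 min by computer-controlled infusion pump, designed to reproduce human serum PK (6 or 10 mg/kg/day human-equivalent regimens). Mean trough and Cmax measured in serum.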
# [3] = tested on: Staphylococcus epidermidis; assay: Bactericidal activity against glycopeptide-intermediate Staphylococcus epidermidis NRS6 at 2 times MIC after 24 hrs by time kill analysis; format: functional, organism-based
# Method in brief: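 Time-kill in CAMHB with a starting inoculum of 5 × 10^5 to 1 × 10^6 CFU/ml from an overnight culture. […] Viable counts at 0, 4 and 24 h, with carryover handled by dilution. Bactericidal was defined as a ≥3-log10 CFU/ml fall at 24 h versus the inoculum. Run in duplicate.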
# [4] = tested on: Staphylococcus epidermidis; assay: Antimicrobial activity against methicillin-resistant Staphylococcus epidermidis 375 in acute infective endocarditis rabbit model assessed as bacterial titer per gram of vegetation at 10 mg/kg/day, iv after 48 hrs; format: functional
# Method in brief: (§2)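 New Zealand White rabbits (2 kg) with catheter-induced aortic valve endocarditis. Infected i.v. 48 h after catheter placement with 1 ml of about 1 × 10^9 CFU/ml. Bacteremia confirmed before therapy. Computer-controlled infusion via the vena cava simulated human PK for 48 h. Killed after 6 further half-lives. Vegetations cultured as log10 CFU/g; sterile meant no growth after one week. 15–17 animals per arm.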
# [5] = tested on: Staphylococcus epidermidis; assay: Antimicrobial activity against methicillin-resistant Staphylococcus epidermidis 375 by broth microdilution method; format: functional
# Method in brief: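 Broth microdilution in cation-adjusted Mueller-Hinton broth following CLSI procedures. MIC and MBC determined for each strain. For daptomycin the broth was adjusted to 50 μg/ml calcium.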
# [6] = tested on: Staphylococcus epidermidis; assay: Antimicrobial activity against glycopeptide-intermediate Staphylococcus epidermidis NRS6 by broth microdilution method; format: functional
# Method in brief: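 Broth microdilution in cation-adjusted Mueller-Hinton broth following CLSI procedures. MIC and MBC determined for each strain. For daptomycin the broth was adjusted to 50 μg/ml calcium. S. aureus ATCC 29213 served as the test control strain.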
# [7] = tested on: Staphylococcus epidermidis; assay: Antimicrobial activity against methicillin-resistant Staphylococcus epidermidis 375 in acute infective endocarditis rabbit model assessed as bacterial titer per gram of vegetation at 6 mg/kg/day, iv after 48 hrs; format: functional
# Method in brief: as §2
# [8] = tested on: Staphylococcus epidermidis; assay: Antimicrobial activity against glycopeptide-intermediate Staphylococcus epidermidis NRS6 in acute infective endocarditis rabbit model assessed as bacterial titer per gram of vegetation at 10 mg/kg/day, iv after 48 hrs; format: functional
# Method in brief: (§3)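 New Zealand White rabbits (2 kg) with catheter-induced aortic valve endocarditis were infected i.v. with 1 ml of about 1 × 10^9 CFU/ml 48 h after catheter placement. Dosing started 48 h after infection by computer-controlled i.v. infusion simulating human PK, given over 15 min for 48 h. Animals were killed after 6 half-lives. Vegetations were cultured and reported as log10 CFU/g. Sterile meant no growth, including 1-week broth culture. 15 to 17 animals per arm.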
# [9] = tested on: Staphylococcus epidermidis; assay: Antimicrobial activity against glycopeptide-intermediate Staphylococcus epidermidis NRS6 in acute infective endocarditis rabbit model assessed as sterile vegetation level at 6 mg/kg/day, iv after 48 hrs; format: functional
# Method in brief: as §3
# [10] = tested on: Staphylococcus epidermidis; assay: Antimicrobial activity against methicillin-resistant Staphylococcus epidermidis 375 in acute infective endocarditis rabbit model assessed as sterile vegetation level at 10 mg/kg/day, iv after 48 hrs; format: functional
# Method in brief: as §2
# [11] = tested on: Staphylococcus epidermidis; assay: Antimicrobial activity against methicillin-resistant Staphylococcus epidermidis 375 in acute infective endocarditis rabbit model assessed as sterile vegetation level at 6 mg/kg/day, iv after 48 hrs; format: functional
# Method in brief: as §2
# [12] = tested on: Oryctolagus cuniculus; assay: Cmin in rabbit at 10 mg/kg/day, iv; format: ADME, organism-based; parameters: route intravenous; settings: in vivo
# Method in brief: as §1
# [13] = tested on: Staphylococcus epidermidis; assay: Bactericidal activity against methicillin-resistant Staphylococcus epidermidis 375 at 2 times MIC after 24 hrs by time kill analysis; format: functional, organism-based
# Method in brief: (§4)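 Time-kill in CAMHB. Overnight culture gave a final inoculum of 5 × 10^5 to 1 × 10^6 CFU/ml. […] Viable counts taken at 0, 4 and 24 h, with carryover removed by dilution. Bactericidal meant at least a 3-log10 CFU/ml fall at 24 h versus the inoculum. Run in duplicate.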
# [14] = tested on: Staphylococcus epidermidis; assay: Antimicrobial activity against glycopeptide-intermediate Staphylococcus epidermidis NRS6 in acute infective endocarditis rabbit model assessed as sterile vegetation level at 10 mg/kg/day, iv after 48 hrs; format: functional
# Method in brief: as §3
# [15] = tested on: Staphylococcus epidermidis; assay: Antimicrobial activity against methicillin-resistant Staphylococcus epidermidis isolates; format: functional
# [16] = tested on: Staphylococcus epidermidis; assay: Antimicrobial activity against glycopeptide-intermediate Staphylococcus epidermidis NRS6 in acute infective endocarditis rabbit model assessed as bacterial titer per gram of vegetation at 6 mg/kg/day, iv after 48 hrs; format: functional
# Method in brief: as §3
# [17] = tested on: Staphylococcus epidermidis; assay: Bacteriostatic activity against glycopeptide-intermediate Staphylococcus epidermidis NRS6 at 0.5 times MIC after 24 hrs by time kill analysis; format: functional, organism-based
# Method in brief: as §4
# [18] = tested on: Staphylococcus epidermidis; assay: Bactericidal activity against glycopeptide-intermediate Staphylococcus epidermidis NRS6 assessed as reduction in bacterial CFU at 2 times MIC after 24 hrs by time kill analysis; format: functional
# [19] = tested on: Staphylococcus epidermidis; assay: Antimicrobial activity against methicillin-resistant Staphylococcus epidermidis 375 in acute infective endocarditis rabbit model assessed as sterile vegetation level at 15 mg/kg, iv administered every 12 hrs measured after 48 hrs; format: functional
# Method in brief: as §2
# [20] = tested on: Staphylococcus epidermidis; assay: Antimicrobial activity against glycopeptide-intermediate Staphylococcus epidermidis NRS6 in acute infective endocarditis rabbit model assessed as sterile vegetation level at 15 mg/kg administered every 12 hrs, iv measured after 48 hrs; format: functional
# Method in brief: as §2
# [21] = tested on: Staphylococcus epidermidis; assay: Antimicrobial activity against methicillin-resistant Staphylococcus epidermidis 375 in acute infective endocarditis rabbit model assessed as sterile vegetation level at 15 mg/kg, iv administered every 6 hrs measured after 48 hrs; format: functional
# Method in brief: as §2
# [22] = tested on: Staphylococcus epidermidis; assay: Bacteriostatic activity against methicillin-resistant Staphylococcus epidermidis 375 at MIC after 24 hrs by time kill analysis; format: functional, organism-based
# Method in brief: as §4
# [23] = tested on: Staphylococcus epidermidis; assay: Bacteriostatic activity against glycopeptide-intermediate Staphylococcus epidermidis NRS6 at MIC after 24 hrs by time kill analysis; format: functional, organism-based
# Method in brief: as §4
# [24] = tested on: Staphylococcus epidermidis; assay: Antimicrobial activity against methicillin-resistant Staphylococcus epidermidis 375 in acute infective endocarditis rabbit model assessed as bacterial titer per gram of vegetation at 15 mg/kg administered every 12 hrs, iv measured after 48 hrs; format: functional
# Method in brief: as §2
# [25] = tested on: Staphylococcus epidermidis; assay: Bacteriostatic activity against glycopeptide-intermediate Staphylococcus epidermidis NRS6 at 2 times MIC after 24 hrs by time kill analysis; format: functional, organism-based
# Method in brief: as §4
# [26] = tested on: Staphylococcus epidermidis; assay: Antimicrobial activity against methicillin-resistant Staphylococcus epidermidis 375 in acute infective endocarditis rabbit model assessed as bacterial titer per gram of vegetation at 15 mg/kg administered every 6 hrs, iv measured after 48 hrs; format: functional
# Method in brief: as §2
# [27] = tested on: Staphylococcus epidermidis; assay: Bacteriostatic activity against methicillin-resistant Staphylococcus epidermidis 375 at 2 times MIC after 24 hrs by time kill analysis; format: functional, organism-based
# Method in brief: as §4
# [28] = tested on: Staphylococcus epidermidis; assay: Bacteriostatic activity against methicillin-resistant Staphylococcus epidermidis 375 at 0.5 times MIC after 24 hrs by time kill analysis; format: functional, organism-based
# Method in brief: as §4
# [29] = tested on: Staphylococcus epidermidis; assay: Antimicrobial activity against glycopeptide-intermediate Staphylococcus epidermidis NRS6 in acute infective endocarditis rabbit model assessed as bacterial titer per gram of vegetation at 15 mg/kg administered every 12 hrs, iv measured after 48 hrs; format: functional
# Method in brief: as §2
# [30] = tested on: Oryctolagus cuniculus; assay: Cmin in methicillin-resistant Staphylococcus epidermidis 375 infected rabbit at 60 mg/kg, iv; settings: in vivo
compound,measurement,setting,value
CCCCCCCCCC(=O)N[C@@H](Cc1c[nH]c2ccccc12)C(=O)N[C@H](CC(N)=O)C(=O)N[C@@H](CC(=O)O)C(=O)N[C@@H]1C(=O)NCC(=O)N[C@@H](CCCN)C(=O)N[C@@H](CC(=O)O)C(=O)N[C@H](C)C(=O)N[C@@H](CC(=O)O)C(=O)NCC(=O)N[C@H](CO)C(=O)N[C@@H]([C@H](C)CC(=O)O)C(=O)N[C@@H](CC(=O)c2ccccc2N)C(=O)O[C@@H]1C,Cmax,[1],146 µg/mL
same,Cmax,[2],146 µg/mL
same,Activity,[3],Active
same,log10cfu,[4],0
same,MBC,[5],1 µg/mL
same,MIC,[5],0.5 µg/mL
same,MBC,[6],4 µg/mL
same,MIC,[6],2 µg/mL
same,log10cfu,[7],0
same,log10cfu,[8],3.9
same,Activity,[9],6%
same,Activity,[10],73%
same,Activity,[11],60%
same,Cmin,[12],18.04 µg/mL
same,Activity,[13],Active
same,Activity,[14],0%
same,MIC,[15],≥ 2 µg/mL
same,log10cfu,[16],3.7
GENTAMICIN,MIC,[6],64 µg/mL
CN[C@H](CC(C)C)C(=O)N[C@H]1C(=O)N[C@@H](CC(N)=O)C(=O)N[C@H]2C(=O)N[C@H]3C(=O)N[C@H](C(=O)N[C@H](C(=O)O)c4cc(O)cc(O)c4-c4cc3ccc4O)[C@H](O)c3ccc(c(Cl)c3)Oc3cc2cc(c3O[C@@H]2O[C@H](CO)[C@@H](O)[C@H](O)[C@H]2O[C@H]2C[C@](C)(N)[C@H](O)[C@H](C)O2)Oc2ccc(cc2Cl)[C@H]1O [VANCOMYCIN],Activity,[17],Active
same,fold change (FC),[18],2.8
same,Activity,[19],19%
same,Activity,[20],0%
same,MBC,[5],4 µg/mL
same,MBC,[6],16 µg/mL
same,MIC,[6],8 µg/mL
same,Activity,[21],33%
same,Activity,[22],Active
same,Activity,[23],Active
same,log10cfu,[24],2
same,Activity,[25],Active
same,log10cfu,[26],2
same,Activity,[27],Active
same,Activity,[28],Active
same,log10cfu,[29],7.1
same,Cmin,[30],20 µg/mL
CO[C@H]1/C=C/O[C@@]2(C)Oc3c(C)c(O)c4c(O)c(c(/C=N/N5CCN(C)CC5)c(O)c4c3C2=O)NC(=O)/C(C)=C\C=C\[C@H](C)[C@H](O)[C@@H](C)[C@@H](O)[C@@H](C)[C@H](OC(C)=O)[C@@H]1C [RIFAMPIN],MBC,[6],> 0.25 µg/mL
same,MIC,[6],0.008 µg/mL
